EBI2 antag – EBI2 receptor antagonists, beta-arrestin recruitment, primary screen, cell-based, luminescence, 7a,25-OHC stimulation, uHTS. 7a,25-OHC stimulated. inhibition, % at 5 µM. AID 651636, 2012. G-protein coupled receptor 183 (Homo sapiens), P32249. actives 0.81% (n = 360,000); in the data active = inhibition above about 38%;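 also: enzyme fragment complementation signal reports receptor beta-arrestin coupling in cells; 0% = agonist plus DMSO wells and 100% = wells without agonist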
m5-HT2A agonist – mouse Htr2a agonists via beta-arrestin recruitment, primary screen, cell-based, luminescence; actives 0.66% (n = 360,000); AID 624169, 2012; 5-hydroxytryptamine receptor 2A (Mus musculus), P35363; CHO-K1 mHTR2A beta-arrestin complementation; percent of 30 µM serotonin response; activation, % at 7.6 µM;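 active = activation above a run cutoff, the mean activation of all tested compounds plus 3 SD, cut at about 14% in these data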;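 also: 0% = plate median of compound wells and 100% = 30 µM serotonin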
Target sequence (P35363 whole entry, looked up): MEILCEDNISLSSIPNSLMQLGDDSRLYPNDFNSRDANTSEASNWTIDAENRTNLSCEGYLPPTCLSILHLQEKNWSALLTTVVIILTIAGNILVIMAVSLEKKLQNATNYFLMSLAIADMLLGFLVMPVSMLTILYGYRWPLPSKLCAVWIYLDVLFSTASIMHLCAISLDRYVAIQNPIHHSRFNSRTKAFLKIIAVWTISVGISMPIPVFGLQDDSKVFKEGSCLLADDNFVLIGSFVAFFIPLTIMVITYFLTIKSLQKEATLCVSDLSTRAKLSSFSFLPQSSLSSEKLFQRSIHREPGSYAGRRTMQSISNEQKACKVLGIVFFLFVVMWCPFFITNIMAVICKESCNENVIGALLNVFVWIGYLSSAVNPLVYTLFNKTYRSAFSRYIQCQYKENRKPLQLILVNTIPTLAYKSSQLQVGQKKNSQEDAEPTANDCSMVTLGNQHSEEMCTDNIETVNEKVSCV
CXCR6 block – CXCR6 receptor inhibitors, primary screen, cell-based, beta-arrestin, luminescence, CHO-K1 PathHunter, 1536-well; actives 0.36% (n = 360,000); inhibition, % at 20 µM; in the data active = inhibition above about 34%, passing the limit was not always enough;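 also: antagonist mode with CXCL16 agonist at 10 nM final; 0% = 10 nM CXCL16 with DMSO and 100% = unstimulated wells without agonist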
APJ agonist – agonists of human apelin receptor APJ, primary screen, CHO-K1 cells, PathHunter beta-arrestin, luminescence; AID 2520, 2010; 0% DMSO wells, 100% apelin; P35414; activation, % at 20 µM; actives 0.11% (n = 330,000);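 active = activation more than six SD over the plate average, tested at 20 µM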;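 also: 0% = DMSO alone and 100% = apelin-13 at 10 nM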
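Material: engineered CHO-K1 APJ arrestin reporter cells; amount: 1000 CHO-K1 reporter cells seeded per well; incubation: compound stimulation 90 min at 25 °C, detection 60 min; signal: luminescent beta-gal fragment complementation, chemiluminescent substrate; read-out basis: APJ agonist activity; controls: DMSO-only wells as negative, 10 nM Apelin-13 as positive control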
APJ antagonist – antagonists of human apelin receptor APJ, primary screen, CHO-K1 cells, beta-arrestin complementation, luminescence. actives 0.32% (n = 330,000). inhibition, % at 20 µM. P35414;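 active = inhibition above about 40% at 20 µM, limit read from the data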;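 also: cells challenged with 10 nM apelin-13 agonist together with compound; plate controls were apelin-13 plus DMSO wells for no effect and DMSO wells lacking apelin-13 for full effect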
CCR6 antag – CCR6 receptor antagonists, primary screen, cell-based, CHO-K1, luminescence, beta-arrestin, uHTS | AID 493098, 2011 | C-C chemokine receptor type 6 (Homo sapiens), P51684 | actives 0.49% (n = 340,000) | inhibition, % at 20 µM | CHO-K1 CCR6 PathHunter beta-arrestin, CCL20-stimulated;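 active = compounds whose inhibition of the agonist-driven luminescence signal at 20 µM reaches about 50%, limit read from the data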;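 also: cells stimulated with CCL20 at 14 nM final; plate controls were DMSO with CCL20 for no effect and DMSO without agonist for full effect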
EBI2 antag conf – EBI2 antagonist hit retest, beta-arrestin, confirmation, cell-based, single concentration, luminescence, 7a,25-OHC stimulation | shares compounds with EBI2 antag | 7a,25-OHC antagonism | AID 651997, 2013 | inhibition, % at 5 µM | actives 29% (n = 2,400);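 active = inhibition of at least 50%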
EBI2 ag – EBI2 agonist activity of antagonist hits, confirmation, counter-screen for EBI2 antagonist project, cell-based, single concentration, agonist mode, luminescence; EBI2-expressing cells, 60 min; 0% vehicle, 100% 7α,25-dihydroxycholesterol control; activation, % at 5 µM; AID 652000, 2013; shares compounds with EBI2 antag; 2,400 tested, under 10 active;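 active = activation of at least 50%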
bGal counter – E. coli beta-galactosidase enzyme inhibition, confirmation, counter-screen for EBI2 antagonist project, biochemical, luminescence, single concentration; shares compounds with EBI2 antag; purified beta-galactosidase, luminescent Galacton Star, 15 min; inhibition, % at 5 µM; actives 1% (n = 2,400);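 active = replicate-average signal at least 3 plate SD below neutral wells, shown as high inhibition, flagging enzyme-inhibiting false positives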;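 also: 0% = DMSO wells with enzyme and 100% = wells lacking enzyme; higher means stronger loss of beta-gal luminescence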
Starred values were filed as active, the others as inactive; . = no result shown. Compounds with a hit are over-represented: about 2.1% of the library has one in this group of screens.

SMILES	EBI2 antag	m5-HT2A agonist	CXCR6 block	APJ agonist	APJ antagonist	CCR6 antag	EBI2 antag conf	EBI2 ag	bGal counter
CC(C)[C@H](NC(=O)c1ccccc1)C(=O)O	2	2	-5	0	-11	-3	.	.	.
COc1ccc(C(=O)NN/C=C/C(=O)c2ccc(Br)cc2)cc1	13	1	29	.	.	.	.	.	.
Cc1cccc(C)c1OCC(O)CNS(=O)(=O)c1ccccc1C(=O)N1CCOCC1 (centres undefined)	-6	7	1	.	.	10	.	.	.
C[C@@H]1CN([C@@H](C)CO)C(=O)CCCn2nncc2CO[C@@H]1CN(C)S(=O)(=O)c1cccc(F)c1	64*	3	4	.	.	.	32	-1	-14
COc1ccc(C2N(c3ccc(C)cc3)CCN2c2ccc(C)cc2)cc1O	73*	0	2	-3	-3	5	15	1	4
O=C(NNC(=O)c1ccccc1[N+](=O)[O-])c1cnccn1	-4	-5	-8	-2	7	-3	.	.	.
C#Cc1ccc([C@H]2C=C(C(=O)N3CCN(Cc4ccc5c(c4)OCO5)CC3)O[C@@H](OCC)[C@@H]2CCCO)cc1	55*	-1	-2	5	5	10	22	1	5
COc1ccc(CNc2ccccc2)cc1Br	-5	-3	2	-4	16	21	.	.	.
CC(C)N(C)c1ncnc2c1ncn2[C@H]1CN(Cc2ccccc2)C[C@@H](CO)O1	16	1	-6	.	.	.	.	.	.
CCOc1ccc(N2CC(C(=O)Nc3ccc(S(=O)(=O)NCC4CCCO4)cc3)CC2=O)cc1 (centres undefined)	51*	-4	-13	0	4	-1	27	1	7
O=C(COc1cccc(Cl)c1)N/N=C\c1cc2ccccc2nc1Cl	53*	-1	-6	1	-6	-2	42	-1	-10
CCN1CCN(C(=S)NCc2ccc(C)cc2)CC1	0	-9	-12	1	2	1	.	.	.
O=C(NC1CCCCCCC1)c1ccccc1O	-18	1	-5	-1	12	10	.	.	.
c1ccc(Nc2nc(N3CCCC3)nc(N3CCOCC3)n2)cc1	9	6	-5	-2	-8	-7	.	.	.
Cc1cc(N2CCN(Cc3ccccc3)CC2)n2nc(C)c(-c3ccccc3)c2n1	47*	1	2	-3	3	6	15	-1	-21
CC(C)c1ccc(NC(=S)Nc2cccc3ccccc23)cc1	44*	-7	-8	24	-142	16	5	-1	-5
CC(=O)Nc1ccc(N=Nc2c(C)[nH]n(C(N)=S)c2=O)cc1	-8	-2	24	-5	17	26	.	.	.
O=S(=O)(Nc1cccc(-c2nnco2)c1)c1ccc(F)cc1F	-3	-2	-3	-1	7	-4	.	.	.
O=C(/C=C/c1ccccc1)N1CCC(Cc2ccccc2)CC1	90*	-4	-11	-2	-4	9	77*	-1	-20
COc1ccc(/C=N/NC(=O)CNC(=O)/C=C/c2ccccc2OC)cc1	77*	-7	-1	-3	0	-5	57*	0	-17
O=C(COc1ccc(Cl)cc1)Nc1ccc(N2CCN(C(=O)c3ccco3)CC2)cc1	54*	2	5	8	3	-7	33	0	4
COc1ccc(/C(N)=N/OC(=O)CSc2ccccc2)cc1	-12	4	-2	2	10	-1	.	.	.
COc1cccc(C(=O)Nc2ccc(NC(=O)Cc3ccccc3)cc2)c1	66*	-2	-3	1	10	11	40	0	8
C(=C\c1ccccc1)/CN1CCN(C(c2cccc3ccccc23)c2nnnn2Cc2ccccc2)CC1 (centres undefined)	64*	-6	12	.	.	.	31	1	7
Cc1ccc(C)c(N2CCN(C(=O)c3cc4c(C)nc5ccccc5c4o3)CC2)c1	88*	0	2	-5	-11	6	60*	-1	-12
SMILES	EBI2 antag	m5-HT2A agonist	CXCR6 block	APJ agonist	APJ antagonist	CCR6 antag	EBI2 antag conf	EBI2 ag	bGal counter
N#Cc1ccccc1Sc1ccccc1C(=O)Nc1ccc(Br)cc1	0	-5	8	-3	8	23	.	.	.
O=C(/C=C/c1ccc(F)cc1)NCc1cccs1	10	-2	-4	0	-2	11	.	.	.
COc1ccc(N(CC(=O)Nc2cc(C)ccc2OC)S(=O)(=O)c2c(C)noc2C)cc1	42*	0	5	-3	15	15	32	-1	-20
Fc1ccc(/C=C\c2nccc3c2[nH]c2ccccc23)cc1	49*	-3	-2	2	-12	0	29	-1	-9
Cn1cc(C(=O)c2ccc(Cl)cc2)cc1-c1nc2ccccc2n1C	64*	1	-2	-1	11	-8	42	0	8
Oc1ccc2ccccc2c1N=Nc1ccccc1F	-4	4	11	-2	-8	33	.	.	.
CC(=O)N(C)c1ccc(NC(=S)Nc2ccc(C(C)C)cc2)cc1	52*	-3	1	-3	11	20	15	1	6
COc1ccc(NC(=S)N2CCC(c3ccc(C)cc3)C2)cc1 (centres undefined)	46*	-2	2	-4	11	12	33	1	4
CC(C)C[C@@H](CN1CCCC1CN1C(=S)NC[C@@H]1Cc1ccccc1)N1C[C@H](Cc2ccc(O)cc2)N(CCc2ccccc2)C1=S (some centres undefined)	22	-8	0	.	.	.	.	.	.
CC(NC(=O)CCCOc1ccc(Cl)cc1)c1ccccc1 (centres undefined)	44*	-9	-10	5	0	5	10	-1	-11
